# PABP FP inh: blocks human PABP binding to poly(A) RNA | fluorescence polarization | calls only at 35 µM | 290,000 compounds, 1% hits;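 note: calls also rest on retests at 20 µM and on dose response follow-up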
# Target sequence (P11940 whole entry, looked up): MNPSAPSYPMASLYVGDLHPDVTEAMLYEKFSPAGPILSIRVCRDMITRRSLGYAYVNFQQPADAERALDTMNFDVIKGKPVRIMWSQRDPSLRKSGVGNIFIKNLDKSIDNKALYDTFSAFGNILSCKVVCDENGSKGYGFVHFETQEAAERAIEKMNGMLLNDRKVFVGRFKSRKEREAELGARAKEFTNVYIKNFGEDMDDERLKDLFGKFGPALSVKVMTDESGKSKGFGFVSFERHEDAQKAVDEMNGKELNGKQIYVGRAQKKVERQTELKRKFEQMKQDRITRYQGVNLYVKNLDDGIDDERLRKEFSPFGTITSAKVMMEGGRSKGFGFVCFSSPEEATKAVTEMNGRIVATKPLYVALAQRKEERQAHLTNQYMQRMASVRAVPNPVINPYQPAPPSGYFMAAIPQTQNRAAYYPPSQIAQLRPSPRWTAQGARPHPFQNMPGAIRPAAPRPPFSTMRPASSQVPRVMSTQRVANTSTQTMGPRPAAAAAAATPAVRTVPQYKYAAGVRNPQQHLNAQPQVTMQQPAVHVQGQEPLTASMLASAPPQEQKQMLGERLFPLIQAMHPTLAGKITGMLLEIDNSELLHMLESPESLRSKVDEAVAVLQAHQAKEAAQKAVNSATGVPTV
# HCV core dimer: blocks dimerization of HCV core protein; 300,000 compounds, 0.33% hits; inhibition, % at 5 µM; TR-FRET GST/Flag-core106 dimerization, 1536-well; AID 1899;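 active = inhibition above the mean of all tested compounds plus 3 SD, set per screening campaign, cut at about 45% in these data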
#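 Material: GST/Flag-tagged HCV core106 proteins. Incubation: 4 h, 22.5 °C incubation. Read-out basis: inhibition (%) from 671 over 617 nm ratio. Measured by: TR-FRET, excitation 340 nm, emission 617 and 671 nm.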
# eIF4E 4G PPI: inhibitors of eIF4E and eIF4G interaction in translation initiation. TR-FRET eIF4E-eIF4GI(517-606) binding, 2 h. inhibition, % at 21.7 µM. 220,000 compounds, 0.37% hits;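 active = inhibition above about 30%, limit read from the data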
# MLLE-PAM2 inh: blocks PAM2 peptide binding to the PABP1 MLLE domain; P11940; 360,000 compounds, 0.36% hits; inhibition, % at 20 µM; AID 588489; GST-MLLE / FITC-PAM2 fluorescence polarization; in the data active = inhibition above about 35%, passing the limit was not always enough
# eIF4H FP inh: inhibitors of RNA binding by human eIF4H | Q15056 | eIF4H fluorescence polarization binding assay | inhibition, % at 35 µM | 290,000 compounds, 0.94% hits | AID 2012;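 note: calls also rest on retests at 20 µM and on dose response follow-up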
# UBC9 SUMO inh: inhibitors of human SUMOylation (UBC9); 290,000 compounds, 0.36% hits; inhibition, % at 35 µM; AID 2006; HTRF SUMOylation assay, SAE1/SAE2 + UBC9, in vitro; in the data active = inhibition above about 50%, passing the limit was not always enough; inconclusive = no clear call, values can overlap the other calls
# Hits are given with their value; - = inactive; ? = inconclusive; . = no result given; + = active, no number. Rows were chosen to be rich in hits. Some 1.8% of all compounds tested hit in one or more screens of this group. Unless noted, the rule behind the calls is not given here.
SMILES,PABP FP inh,HCV core dimer,eIF4E 4G PPI,MLLE-PAM2 inh,eIF4H FP inh,UBC9 SUMO inh
Cc1cc2cc(CNC(=O)c3cccc([N+](=O)[O-])c3)ccc2[nH]1,-,-,-,45,-,-
COc1ccc(/C(N)=N/OC(=O)c2ccc3ccccc3c2)cc1OC,.,.,.,-,.,.
C=C(C)C(=O)Nc1cccc(C2=NOC3(C2)C[C@@H](C(N)=O)N(C(=O)CC(c2ccccc2)c2ccccc2)C3)c1 (stereo partly drawn),+,-,-,-,90,-
O=c1c2ccccc2c(/C=N/c2n[nH]c(CCCO)n2)c(O)n1-c1ccccc1Cl,-,-,-,-,-,-
O=C(NN=Cc1ccc(O)cc1)c1ccccc1NS(=O)(=O)c1cccs1,.,.,.,-,.,.
COc1cccc(OCC(=O)NNC(=S)Nc2ccc(Cl)cc2Cl)c1,-,-,-,-,-,-
Cn1nc(C(=O)O)c(=O)n(C)c1=O,.,.,.,40,.,.
COc1ccccc1/C=N/NC(=O)c1ccc(CN2C(=O)c3cccc4cccc2c34)cc1,-,-,-,-,-,58.8
COC(=O)/C(C#N)=C\c1c(OC)[nH]c2ccccc12,-,-,-,-,-,-
O=C(O)CCSc1nnc(SCC(=O)NCC(F)(F)F)s1,-,-,56,-,-,-
Cc1ccc(C(C)C)c(OCc2nc(-c3nonc3N)no2)c1,-,-,53,-,-,-
COc1ccccc1NS(=O)(=O)c1ccc(O)c(NC(=S)NCC2CCCO2)c1 (stereo not drawn),-,-,-,40.1,-,-
O=C1C2CC=C(Cl)CC2C(=O)N1CCCCCCN1C(=O)C2CC=C(Cl)CC2C1=O (stereo not drawn),+,-,-,-,99,-
CCCCC1=CC2=CC(=O)C(C)(OC(=O)CC)C(=O)C2=CN1CCCCO (stereo not drawn),-,-,-,45,-,-
CN(CC(=O)Nc1ccc(F)cc1)S(=O)(=O)c1ccc2c(c1)c(=O)n(C)c(=O)n2C,-,-,.,-,-,-
CC(=O)c1cccc(NC(=S)NC(=O)c2ccccc2Br)c1,-,-,-,36,-,-
O=C(O)c1ccc(N/N=C/c2ccc(-c3ccc(Cl)cc3Cl)o2)cc1,+,-,-,-,-,-
COc1ccc(C(NC(=O)C2CCN(CCCOc3ccccc3)CC2)c2cccs2)cc1 (stereo not drawn),.,.,.,-,.,.
C=CCn1c(-c2cc3cccc(OC)c3o2)n[nH]c1=S,+,-,-,-,?,-
Nc1nc(-c2ccc3c(c2)CCO3)cs1,+,-,-,-,-,-
Cc1ccc(N(C(C)C(=O)Nc2ccc(S(=O)(=O)N3CCOCC3)cc2)S(C)(=O)=O)cc1C (stereo not drawn),-,-,-,-,-,-
O=C(/C=C/c1ccccc1)C1C(=O)c2ccccc2C1=O,-,-,-,-,-,59.4
CSCCC(C)N1CCC(Oc2ccc(C(=O)N3CCCC3)cc2)CC1 (stereo not drawn),-,-,.,-,-,-
O=C(Cc1ccc(Cl)cc1)N/N=C/c1cccc(O)c1,-,-,.,-,-,-
O=C(CC(SCc1ccco1)c1ccc(O)cc1)c1cccs1 (stereo not drawn),-,-,-,-,-,-
O=C(c1ccc(=O)oc1)N1CCOCC1,+,-,-,-,88,-
COc1cc(-c2nnc(SCc3cc(=O)oc4cc(O)c(O)cc34)o2)cc(OC)c1OC,+,-,-,-,92.3,-
CC(S(=O)(=O)c1ccccc1)S(=O)(=O)c1ccccc1,.,.,.,-,.,.
CCc1nn(C)c2c(=O)c(=O)c2n(C)[nH]1,+,-,-,-,99.4,-
Cc1ccc(N(CC(N)=O)C2SC(=O)N(Cc3ccccc3)C2=O)cc1 (stereo not drawn),-,-,-,42,-,-

# Assay outcomes: PubChem, several laboratories
